Test results as given in ChEMBL document CHEMBL2401654, “Synthesis, characterization, and biological assessment of the four stereoisomers of the H(3) receptor antagonist 5-fluoro-2-methyl-N-[2-methyl-4-(2-methyl[1,3']bipyrrolidinyl-1'-yl)phenyl]benzamide” (Bioorg Med Chem Lett, 2013).
In brackets after ≈: the same amount, converted by molar mass.

Key:
Mus musculus [1] = assay: Toxicity in mouse assessed as appearance of abnormal clinical signs at 3 to 30 mg/kg, po after 1 week; type: organism-based; design: dose 3-30 mg/kg, route oral; conditions: in vivo, 168 h
Summary of the method: (§1)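 Behavioral safety study in mice given single oral doses of 3, 10 and 30 mg/kg. Tremors, tail pinch response, body temperature, pupil size and body weight were scored at 2 and 6 h post dose. Clinical signs were observed over one week after dosing.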

[2] = AUC (0 to infinity) in C57BL/6 mouse brain at 2 mg/kg, iv; type: ADME, organism-based; design: time infinity, dose 2 mg/kg, route intravenous
Summary of the method: (§2)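 Male C57BL/6 mice received a single intravenous dose of 2 mg/kg, formulated at 1 mg/mL in 50% 1-methyl-2-pyrrolidinone in saline. Plasma and brain concentrations were followed to derive PK parameters. Brain to plasma ratio was calculated from AUC.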

[3] = Volume of distribution at steady state in C57BL/6 mouse at 2 mg/kg, iv; type: ADME, organism-based; design: dose 2 mg/kg, route intravenous; conditions: in vivo, read-out: Vdss; summary of the method: as §2
[4] = AUC (0 to infinity) in C57BL/6 mouse brain at 10 mg/kg, po; type: ADME, organism-based; design: time infinity, dose 10 mg/kg, route oral
Summary of the method: (§3)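 Male C57BL/6 mice were dosed orally at 10 mg/kg, formulated at 1 mg/mL in 5% DMSO/0.5% MC/0.2% tween 80. Plasma and brain were sampled for PK parameters. Brain to plasma ratio was based on AUC0-24.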

Cytochrome P450 2D6 = Cytochrome P450 2D6 (Homo sapiens, UniProt P10635); assay: Inhibition of CYP2D6 (unknown origin); type: ADME
[5] = Ratio of AUC (0 to 24 hrs) in C57BL/6 mouse brain to AUC (0 to 24 hrs) in C57BL/6 mouse plasma at 10 mg/kg, po; type: ADME, organism-based; design: dose 10 mg/kg, route oral; conditions: read-out: Ratio AUC
Summary of the method: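 Male C57BL/6 mice were given a single oral dose of 10 mg/kg, formulated at 1 mg/mL in 5% DMSO/0.5% MC/0.2% tween 80. Compound levels were measured in plasma and brain over time. The brain-to-plasma ratio was calculated from AUC0-24 values.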

Cytochrome P450 2C9 = Cytochrome P450 2C9 (Homo sapiens, UniProt P11712); assay: Inhibition of CYP2C9 (unknown origin); type: ADME
Mus musculus [6] = assay: Toxicity in mouse assessed as increase in tail pinch at 30 mg/kg, po measured at 6 hrs; type: organism-based; design: dose 30 mg/kg, route oral; conditions: in vivo; summary of the method: as §1
[7] = Half life in C57BL/6 mouse plasma at 2 mg/kg, iv; type: ADME, organism-based; design: dose 2 mg/kg, route intravenous; summary of the method: as §2
hERG (KCNH2) = hERG (KCNH2) (Homo sapiens, UniProt Q12809); assay: Inhibition of human ERG transfected in CHO cells at 1 uM by patch clamp assay relative to control; type: cell-based; conditions: CHO cells transfected with human ERG
Summary of the method: (§4)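 Whole-cell patch clamp on CHO cells stably transfected with the human ERG gene.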

Mus musculus [8] = assay: Toxicity in mouse assessed as effect on pupil size at 3 to 30 mg/kg, po; type: organism-based; design: dose 3-30 mg/kg, route oral; conditions: in vivo; summary of the method: as §1
[9] = AUC (0 to infinity) in C57BL/6 mouse plasma at 10 mg/kg, po; type: ADME, organism-based; design: time infinity, dose 10 mg/kg, route oral; summary of the method: as §3
Mus musculus [10] = assay: Toxicity in mouse assessed as effect on body weight at 3 to 30 mg/kg, po; type: organism-based; design: dose 3-30 mg/kg, route oral; conditions: in vivo; summary of the method: as §1
Histamine H3 receptor = Histamine H3 receptor (Homo sapiens, UniProt Q9Y5N1); assay: Displacement of [3H]N-alpha-methylhistamine from recombinant human histamine H3 receptor transfected in CHO cell membranes after 1 hr by scintillation counting analysis
Summary of the method: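 Radioligand displacement of [3H]N-α-methylhistamine using membranes from CHO cells stably transfected with recombinant human or rat H3 receptor. Ki is presented as a range of multiple experiments (n ≥ 3).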

[11] = Drug metabolism in mouse liver microsomes at 5 uM after 20 mins; type: ADME, Microsome; conditions: read-out: Drug metabolism
Summary of the method: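 Substrate at 5 µM incubated at 37 °C for 20 min with in-house liver microsome preparations (human, mouse or rat). Reported as the percentage of parent compound metabolized.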

[12] = Solubility of the compound in PBS buffer at pH 7.4; type: physicochemical
Summary of the method: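 Solubility measured in PBS at pH 7.4.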

[13] = molecular target: Voltage-gated inwardly rectifying potassium channel KCNH2 (Homo sapiens, UniProt Q12809); assay: Inhibition of human ERG transfected in CHO cells by patch clamp assay; type: cell-based; summary of the method: as §4
Mus musculus [14] = assay: Toxicity in mouse assessed as increase in body temperature at 30 mg/kg, po measured at 6 hrs; type: organism-based; design: dose 30 mg/kg, route oral; conditions: in vivo; summary of the method: as §1
[15] = Half life in C57BL/6 mouse brain at 10 mg/kg, po; type: ADME, organism-based; design: dose 10 mg/kg, route oral; summary of the method: as §3
Histamine receptor H3 = Histamine receptor H3 (Macaca mulatta, UniProt Q865E1); assay: Displacement of [3H]N-alpha-methylhistamine from recombinant rhesus monkey histamine H3 receptor transfected in CHO cell membranes after 1 hr by scintillation counting analysis
[16] = Partition coefficient, log P of the compound; type: physicochemical; conditions: octanol/water
[17] = Cmax in C57BL/6 mouse plasma at 10 mg/kg, po; type: ADME, organism-based; design: dose 10 mg/kg, route oral; summary of the method: as §3
[18] = Tmax in C57BL/6 mouse plasma at 2 mg/kg, iv; type: ADME, organism-based; design: dose 2 mg/kg, route intravenous; summary of the method: as §2

Chain of Histamine receptor H3 (Q865E1 whole entry): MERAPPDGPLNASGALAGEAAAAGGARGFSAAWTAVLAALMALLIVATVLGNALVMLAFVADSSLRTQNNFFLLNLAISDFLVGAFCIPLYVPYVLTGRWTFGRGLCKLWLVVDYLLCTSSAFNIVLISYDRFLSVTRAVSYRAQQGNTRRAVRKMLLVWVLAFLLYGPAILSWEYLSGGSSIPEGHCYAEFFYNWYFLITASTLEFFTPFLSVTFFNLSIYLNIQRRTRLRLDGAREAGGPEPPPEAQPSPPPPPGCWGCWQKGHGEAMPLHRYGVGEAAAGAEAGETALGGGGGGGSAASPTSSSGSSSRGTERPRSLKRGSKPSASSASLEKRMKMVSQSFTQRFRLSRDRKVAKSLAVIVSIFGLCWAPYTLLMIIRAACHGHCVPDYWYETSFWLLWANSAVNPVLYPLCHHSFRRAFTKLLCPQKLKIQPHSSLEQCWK
Chain of Histamine H3 receptor (Q9Y5N1 whole entry): as the sequence (Q865E1 whole entry) above, with N148D, G240A, A282V, T289A, A290T, A300V, Q442H counted along it
Chain of Cytochrome P450 2C9 (P11712 whole entry): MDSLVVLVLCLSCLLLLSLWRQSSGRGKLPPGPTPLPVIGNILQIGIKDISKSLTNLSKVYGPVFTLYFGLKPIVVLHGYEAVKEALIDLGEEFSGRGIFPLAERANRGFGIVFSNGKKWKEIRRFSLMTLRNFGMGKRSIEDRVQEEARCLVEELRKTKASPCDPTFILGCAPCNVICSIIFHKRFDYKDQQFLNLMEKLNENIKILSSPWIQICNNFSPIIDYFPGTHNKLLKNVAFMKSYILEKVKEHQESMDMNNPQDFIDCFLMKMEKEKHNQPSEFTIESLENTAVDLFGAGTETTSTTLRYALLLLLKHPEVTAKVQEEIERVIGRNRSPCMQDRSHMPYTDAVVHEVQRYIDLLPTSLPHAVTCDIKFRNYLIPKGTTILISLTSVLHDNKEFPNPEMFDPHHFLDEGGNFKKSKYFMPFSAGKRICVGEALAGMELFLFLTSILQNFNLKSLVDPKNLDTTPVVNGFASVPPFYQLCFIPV
Chain of Cytochrome P450 2D6 (P10635 whole entry): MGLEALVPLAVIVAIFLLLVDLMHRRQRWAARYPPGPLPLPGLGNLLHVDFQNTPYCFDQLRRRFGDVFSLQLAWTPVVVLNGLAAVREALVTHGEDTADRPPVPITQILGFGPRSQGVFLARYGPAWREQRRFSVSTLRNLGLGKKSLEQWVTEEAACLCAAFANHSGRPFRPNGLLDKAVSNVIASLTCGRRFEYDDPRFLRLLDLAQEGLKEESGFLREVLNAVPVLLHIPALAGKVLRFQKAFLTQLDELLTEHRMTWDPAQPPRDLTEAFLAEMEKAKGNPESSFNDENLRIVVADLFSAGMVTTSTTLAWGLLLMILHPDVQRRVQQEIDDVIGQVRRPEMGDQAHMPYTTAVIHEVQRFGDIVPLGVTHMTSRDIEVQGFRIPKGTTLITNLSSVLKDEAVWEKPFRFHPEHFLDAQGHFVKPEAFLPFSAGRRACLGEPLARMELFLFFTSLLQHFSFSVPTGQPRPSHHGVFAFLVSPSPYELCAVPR
Chain of hERG (KCNH2) (Q12809 whole entry): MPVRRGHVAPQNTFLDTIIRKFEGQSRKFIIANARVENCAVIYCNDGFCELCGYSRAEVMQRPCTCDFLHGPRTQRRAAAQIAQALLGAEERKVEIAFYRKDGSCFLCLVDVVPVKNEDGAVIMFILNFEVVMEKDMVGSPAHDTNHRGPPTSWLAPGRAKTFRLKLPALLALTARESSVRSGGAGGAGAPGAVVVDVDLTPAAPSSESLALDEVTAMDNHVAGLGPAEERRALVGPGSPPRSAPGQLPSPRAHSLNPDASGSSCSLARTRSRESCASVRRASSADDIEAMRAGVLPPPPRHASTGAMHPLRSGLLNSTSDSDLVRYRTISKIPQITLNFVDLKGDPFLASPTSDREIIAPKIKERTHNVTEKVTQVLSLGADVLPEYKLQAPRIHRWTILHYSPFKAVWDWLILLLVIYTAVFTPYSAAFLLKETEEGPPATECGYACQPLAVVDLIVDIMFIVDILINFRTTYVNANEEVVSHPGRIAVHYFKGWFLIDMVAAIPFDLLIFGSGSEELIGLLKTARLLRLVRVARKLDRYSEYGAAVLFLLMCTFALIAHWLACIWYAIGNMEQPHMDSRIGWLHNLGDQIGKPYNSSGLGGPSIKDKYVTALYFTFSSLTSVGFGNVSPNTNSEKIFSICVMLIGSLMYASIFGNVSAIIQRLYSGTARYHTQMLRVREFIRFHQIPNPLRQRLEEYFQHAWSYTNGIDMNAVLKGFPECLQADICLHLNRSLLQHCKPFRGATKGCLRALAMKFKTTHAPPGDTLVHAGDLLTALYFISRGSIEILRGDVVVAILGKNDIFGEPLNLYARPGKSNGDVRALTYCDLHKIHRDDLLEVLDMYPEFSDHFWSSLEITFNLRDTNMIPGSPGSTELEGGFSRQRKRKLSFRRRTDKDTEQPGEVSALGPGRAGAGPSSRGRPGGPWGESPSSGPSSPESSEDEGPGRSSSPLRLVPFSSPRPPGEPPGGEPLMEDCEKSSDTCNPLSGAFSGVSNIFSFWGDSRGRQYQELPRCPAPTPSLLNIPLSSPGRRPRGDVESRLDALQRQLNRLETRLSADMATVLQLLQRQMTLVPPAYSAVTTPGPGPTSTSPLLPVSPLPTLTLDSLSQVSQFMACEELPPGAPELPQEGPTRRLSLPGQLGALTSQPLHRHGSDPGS
Chain of Voltage-gated inwardly rectifying potassium channel KCNH2 (Q12809 whole entry): as above

Cc1cc(N2CC[C@H](N3CCC[C@@H]3C)C2)ccc1NC(=O)c1cc(F)ccc1C
Activity (Mus musculus [1]): Non-toxic
AUC(0-inf) [2]: 2600 ng·h/mL
Vd [3]: 5.2 L/kg
AUC(0-inf) [4]: 18000 ng·h/mL
IC50 (Cytochrome P450 2D6): > 30000 nM
Kp [5]: 4.6
IC50 (Cytochrome P450 2C9): > 30000 nM
Activity (Mus musculus [6]): Toxic
half-life [7]: 2.6 h
inhibition at 1 µM (hERG (KCNH2)): 43.4%
Activity (Mus musculus [8]): Non-toxic
AUC(0-inf) [9]: 4000 ng·h/mL
Activity (Mus musculus [10]): Non-toxic
Ki (Histamine H3 receptor): 3.4 nM
metabolised at 20 min, 5 µM [11]: 19%
solubility [12]: 293 µg/mL (≈ 742 µM)
IC50 [13]: 1100 nM
Activity (Mus musculus [14]): Toxic
half-life [15]: 3.5 h
Ki (Histamine receptor H3): 2.5 nM
logP [16]: 3.55
Cmax [17]: 1310 ng/mL
Tmax [18]: 4.98 min
